# Reference: ChEMBL document CHEMBL4390648, “Chemical synthesis, crystal structure, versatile evaluation of their biological activities and molecular simulations of novel pyrithiobac derivatives” (Eur J Med Chem, 2019)
# Calls of active or inactive are those of the source. The calls are words filed in the database; no cut-off is given here.
# Assays:
# [1] = test system: Candida albicans; test: Antifungal activity against Candida albicans isolate g5 grown in RPMI 1640 medium incubated for 24 hrs by microdilution method; format: functional; conditions: isolate g5, 24 h
# Procedure, shortened: (§1)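 C. albicans standard strain SC5314 and clinical isolates g5 and 17# tested by broth microdilution in YNB or RPMI 1640 medium. Plates incubated at 35 °C for up to 72 h, with visual readings taken at 24 h. MIC taken as the lowest concentration preventing visible growth.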
# [2] = test system: Brassica rapa subsp. oleifera; test: Herbicidal activity against Brassica campestris L assessed as inhibition of rape root growth at 10 mg/l root growth incubated for 48 hrs relative to control; format: functional
# Procedure, shortened: (§2)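 Rape seeds soaked in distilled water for 4 h, then placed on filter paper wetted with inhibitor solution, 15 seeds per 6-cm dish. Germinated in the dark at 28 °C for 48 h. Mean length of 10 roots per plate measured.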
# [3] = test system: Candida albicans; test: Antifungal activity against Candida albicans isolate 17 grown in RPMI 1640 medium incubated for 24 hrs by microdilution method; format: functional; conditions: isolate 17, 24 h; procedure, shortened: as §1
# [4] = test system: Brassica rapa subsp. oleifera; test: Herbicidal activity against Brassica campestris L assessed as inhibition of rape root growth at 100 mg/l root growth incubated for 48 hrs relative to control; format: functional; procedure, shortened: as §2
# [5] = test system: Phytophthora capsici; test: Antifungal activity against Phytophthora capsici assessed as reduction in growth at 50 mg/l by mycelium growth rate method relative to control; format: functional
# Procedure, shortened: (§3)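 Mycelium growth rate method against S. sclerotiorum, P. capsici, P. piricola, R. cerealis, W. anthracnose and R. bakanae. Each compound tested at 50 mg/L, with chlorothalonil and PTB as controls. Relative inhibitory ratio (%) calculated from mycelial growth.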
# [6] = test system: Candida albicans; test: Inhibition of Candida albicans AHAS catalytic subunit at 100 uM using pyruvate as substrate measured after 30 mins by colorimetric method relative to control
# Procedure, shortened: (§4)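 Colorimetric assay in 50 mM potassium phosphate pH 7.0 with 50 mM pyruvate, 1 mM thiamine diphosphate, 10 mM MgCl2 and 10 μM FAD. Incubated 30 min at 37 °C for plant AHAS and 30 °C for fungal AHAS. Acetolactate formed was then quantified.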
# [7] = test system: Arabidopsis thaliana; test: Inhibition of Arabidopsis thaliana AHAS catalytic subunit using pyruvate as substrate at 100 uM measured after 30 mins by colorimetric method relative to control; procedure, shortened: as §4
# [8] = test system: Amaranthus retroflexus; test: Pre-emergence herbicidal activity against Amaranthus retroflexus assessed as reduction in growth at 300g/ha measured after 24 days by green house pot method relative to control; format: functional; conditions: 576 h
# [9] = test system: Echinochloa crus-galli; test: Post-emergence herbicidal activity against Echinochloa crus-galli assessed as reduction in growth at 300g/ha measured after 24 days by green house pot method relative to control; format: functional; conditions: 576 h
# [10] = test system: Echinochloa crus-galli; test: Pre-emergence herbicidal activity against Echinochloa crus-galli assessed as reduction in growth at 300g/ha measured after 24 days by green house pot method relative to control; format: functional; conditions: 576 h
# [11] = test system: Tobacco mosaic virus; test: Antiviral activity against Tobacco mosaic virus inoculated in Nicotiana tabacum leaves assessed as passivation by measuring local lesion numbers at 100 mg/l pre-incubated with virus for 30 mins followed by inoculation and measured up to 4 days; format: functional
# Procedure, shortened: (§5)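 Passivation assay: TMV mixed with an equal volume of compound solution for 30 min, then rubbed onto the left half of N. tabacum L. leaves. The right half received virus mixed with solvent as control. Local lesions counted 3–4 days after inoculation. Compounds tested at 500 or 100 mg/L.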
# [12] = test system: Candida albicans; test: Antifungal activity against Candida albicans isolate g5 grown in YNB medium incubated for 24 hrs by microdilution method; format: functional; conditions: isolate g5, 24 h; procedure, shortened: as §1
# [13] = test system: Candida albicans; test: Antifungal activity against Candida albicans SC5314 grown in RPMI 1640 medium incubated for 24 hrs by microdilution method; format: functional; conditions: SC5314, 24 h; procedure, shortened: as §1
# [14] = test system: Digitaria adscendens; test: Pre-emergence herbicidal activity against Digitaria adscendens assessed as reduction in growth at 300g/ha measured after 24 days by green house pot method relative to control; format: functional; conditions: 576 h
# [15] = test system: Digitaria adscendens; test: Post-emergence herbicidal activity against Digitaria adscendens assessed as reduction in growth at 300g/ha measured after 24 days by based green house pot method relative to control; format: functional; conditions: 576 h
# [16] = test system: Brassica rapa subsp. oleifera; test: Pre-emergence herbicidal activity against Brassica campestris assessed as reduction in growth at 300g/ha measured after 24 days green house pot method relative to control; format: functional; conditions: 576 h
# [17] = test system: Severe acute respiratory syndrome-related coronavirus; test: Inhibition of SARS coronavirus M protease using AVLQSGFRKK as substrate at 20 uM by FRET assay relative to control
# Procedure, shortened: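 Purified SARS-CoV Mpro assayed by FRET. Protein, compound and substrate were preheated at 37 °C and oscillated. Fluorescence (ex 320/em 405 nm) was read every 5 s for 200 reads.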
# [18] = test system: Ceratobasidium cereale; test: Antifungal activity against Rhizoctonia cerealis assessed as reduction in growth at 50 mg/l by mycelium growth rate method relative to control; format: functional; procedure, shortened: as §3
# [19] = test system: Arabidopsis thaliana; test: Inhibition of Arabidopsis thaliana AHAS catalytic subunit using pyruvate as substrate at 10 uM measured after 30 mins by colorimetric method relative to control; procedure, shortened: as §4
# [20] = test system: Amaranthus retroflexus; test: Post-emergence herbicidal activity against Amaranthus retroflexus assessed as reduction in growth at 300g/ha measured after 24 days by green house pot method relative to control; format: functional; conditions: 576 h
# [21] = test system: Candida albicans; test: Antifungal activity against Candida albicans isolate 17 grown in YNB medium incubated for 24 hrs by microdilution method; format: functional; conditions: isolate 17, 24 h; procedure, shortened: as §1
# [22] = test system: Candida albicans; test: Antifungal activity against Candida albicans SC5314 grown in YNB medium incubated for 24 hrs by microdilution method; format: functional; conditions: SC5314, 24 h; procedure, shortened: as §1
# [23] = test system: Fusarium fujikuroi; test: Antifungal activity against Gibberella fujikuroi assessed as reduction in growth at 50 mg/l by mycelium growth rate method relative to control; format: functional; procedure, shortened: as §3
# [24] = test system: Sclerotinia sclerotiorum; test: Antifungal activity against Sclerotinia sclerotiorum assessed as reduction in growth at 50 mg/l by mycelium growth rate method relative to control; format: functional; procedure, shortened: as §3
# [25] = test system: Colletotrichum; test: Antifungal activity against Colletotrichum (W. anthracnose) assessed as reduction in growth at 50 mg/l by mycelium growth rate method relative to control; format: functional; procedure, shortened: as §3
# [26] = test system: Botryosphaeria berengeriana; test: Antifungal activity against Physalospora pyricola assessed as reduction in growth at 50 mg/l by mycelium growth rate method relative to control; format: functional; procedure, shortened: as §3
# [27] = test system: Brassica rapa subsp. oleifera; test: Post-emergence herbicidal activity against Brassica campestris assessed as reduction in growth at 300g/ha measured after 24 days by green house pot method relative to control; format: functional; conditions: 576 h
# [28] = test system: Candida albicans; test: Inhibition of Candida albicans AHAS catalytic subunit at 10 uM using pyruvate as substrate measured after 30 mins by colorimetric method relative to control; procedure, shortened: as §4
# [29] = test system: Tobacco mosaic virus; test: Antiviral activity against Tobacco mosaic virus inoculated in Nicotiana tabacum leaves assessed as passivation by measuring local lesion numbers at 500 mg/l pre-incubated with virus for 30 mins followed by inoculation and measured up to 4 days; format: functional; procedure, shortened: as §5
# [30] = test system: Mythimna separata; test: Insecticidal activity against Mythimna separata assessed as larval mortality at 600 mg/l by leaf-dip method; format: functional
# [31] = test system: Ceratobasidium cereale; test: Antifungal activity against Rhizoctonia cerealis assessed as reduction in growth mycelium growth rate method relative to control; format: functional, organism-based
# Procedure, shortened: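 EC50 against R. cerealis derived from mycelium growth-rate inhibition over a concentration series, using a probit fit: Probit = m(log10[I] − log10[EC50]) + 5.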
# [32] = Inhibition of SARS coronavirus M protease using AVLQSGFRKK as substrate by FRET assay; parameters: species or system Severe acute respiratory syndrome-related coronavirus
# Procedure, shortened: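 Purified SARS-CoV Mpro assayed by FRET. Protein, compound and substrate were preheated at 37 °C and oscillated. Fluorescence (ex 320/em 405 nm) was read every 5 s for 200 reads. IC50 from V0/V = 1+[I]/IC50.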
# [33] = Cytotoxicity against HEK293T cells assessed as reduction in cell growth incubated for 48 hrs by MTT assay; format: cell-based, HEK-293T; conditions: human
# Procedure, shortened: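 293T cells in logarithmic phase seeded at 12000 cells/well overnight, then exposed to a range of compound concentrations for 48 h. MTT added for a further 4 h, formazan dissolved in DMSO, and OD570 read. CC50 is the concentration reducing viability by 50%.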
# [34] = test system: SARS coronavirus M protease; test: Selectivity index, ratio of CC50 for HEK293T cells to IC50 for SARS coronavirus M protease; format: toxicity; conditions: human, read-out: Ratio CC50/IC50
# Procedure, shortened: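 Medium discarded, DMSO added, OD570 read; CC50 is the concentration cutting viability by 50%. IC50 from the 37 °C Mpro FRET assay (ex 320/em 405 nm) via V0/V = 1+[I]/IC50.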
SMILES,MIC [1] [µg/mL],inhibition (INH) [2] [%],MIC [3] [µg/mL],inhibition (INH) [4] [%],inhibition at 50 µg/mL [5] [%],inhibition [6] [%],inhibition [7] [%],MIC [12] [µg/mL],MIC [13] [µg/mL],inhibition [17] [%],inhibition at 50 µg/mL [18] [%],inhibition [19] [%],MIC [21] [µg/mL],MIC [22] [µg/mL],inhibition at 50 µg/mL [23] [%],inhibition at 50 µg/mL [24] [%],inhibition at 50 µg/mL [25] [%],inhibition at 50 µg/mL [26] [%],inhibition [28] [%],inhibition at 500 µg/mL [29] [%],further results
COc1cc(OC)nc(Sc2ccc(Br)cc2C(=O)O)n1,> 100,80.7,> 100,93.6,33.3,97,100,> 100,> 100,0,72.6,61,> 100,> 100,27.3,63.9,40.5,37.5,50.5,0,inhibition at 300 g/ha [8]: 93.8%; inhibition at 300 g/ha [9]: 72.3%; inhibition at 300 g/ha [10]: 0%; inhibition at 100 µg/mL [11]: 0%; inhibition at 300 g/ha [14]: 27%; inhibition at 300 g/ha [15]: 12.8%; inhibition at 300 g/ha [16]: 89.9%; inhibition at 300 g/ha [20]: 58.7%; inhibition at 300 g/ha [27]: 80.2%; mortality at 600 µg/mL [30]: 65%
COc1cc(OC)nc(Sc2cccc(Cl)c2C(=O)O)n1 [PYRITHIOBAC],> 100,90.2,> 100,97,44.7,40,100,> 100,> 100,12.2,86.9,96,> 100,> 100,12.6,64.8,45.3,60.3,20,–,inhibition at 300 g/ha [8]: 96.3%; inhibition at 300 g/ha [9]: 59.5%; inhibition at 300 g/ha [10]: 63.4%; inhibition at 300 g/ha [14]: 63.8%; inhibition at 300 g/ha [15]: 36.6%; inhibition at 300 g/ha [16]: 95.2%; EC50 [31]: 15.4 µg/mL; inhibition at 300 g/ha [20]: 61.2%; inhibition at 300 g/ha [27]: 92.3%
COc1nc(OC)nc(Sc2cccc(I)c2C#N)n1,> 100,0,> 100,51.6,8.3,69.3,66.7,> 100,> 100,100,52.4,51.6,> 100,> 100,30.3,11.1,33.3,29.7,45.4,22.8,IC50 [32]: 3.3 µM; inhibition [11]: inactive; CC50 at 48 h [33]: 30.5 µM; mortality at 600 µg/mL [30]: 45%
COc1nc(OC)nc(Sc2ccc(F)cc2C#N)n1,100,4.6,100,60.3,25,85.1,71.2,50,100,100,57.1,59.2,25,50,33.3,33.3,40.5,75,36.4,26.4,IC50 [32]: 4.47 µM; inhibition [11]: inactive; selectivity ratio [34]: 44.5; CC50 at 48 h [33]: > 200 µM; mortality at 600 µg/mL [30]: 20%
